KCNK3 block = human KCNK3 channel inhibition, primary screen | O14649 | 340,000 compounds, 0.84% hits | B-score at 10 µM | CHO-KCNK3 thallium flux, FluxOR fluorescence; stronger effect = lower value;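 active = B-score under library mean minus 4 SD, starting fluorescence ratio at most library mean plus 5 SD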;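 note: more negative B-score means stronger inhibition of thallium flux through KCNK3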
KCNQ1 inh = inhibitors of human KCNQ1 potassium channel; P51787; CHO-K1 KCNQ1, FluxOR thallium flux fluorescence; stronger effect = higher value; B-score at 10 µM; 310,000 compounds, 1.3% hits; AID 2642;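 active = compounds whose thallium flux B-score, printed positive for inhibition, exceeds three library SD while starting fluorescence stays within three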;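 note: channel opened by potassium depolarization with thallium stimulus after 20 min compound exposure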
KCNQ1 act = human KCNQ1 channel potentiation or activation | AID 2648 | P51787 | 310,000 compounds, 0.35% hits | CHO-K1 KCNQ1, thallium flux FluxOR fluorescence; stronger effect = higher value | B-score at 10 µM;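 active = fluorescence ratio B-score, a plate-corrected score, at least three library SD, with initial intensity B-score within 5 SD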
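Assay system: stable KCNQ1 CHO-K1 line; medium: assay buffer, equal DMSO in all wells; timing: 90 min dye loading and 20 min compound exposure, both at room temperature; technique: kinetic FluxOR thallium fluorescence, 10-s 1-Hz baseline, 110-s post-stimulus read; read-out basis: B score of baseline-normalized fluorescence ratio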
Cl transport mod = modulators of human KCC2 chloride dependent transport; KCC2 cells, thallium flux FluoZin-2 fluorescence; Q9H2X9; 190,000 compounds, 2.2% hits; AID 1456; B-score of Tl+ flux slope (higher = more flux/activation; lower = inhibition) at 10 µM;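 active = thallium flux slope and its plate-corrected score both differing from the plate sample mean at a set confidence after two filtering rounds, in either direction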;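 note: slope of fluorescence scaled to starting intensity during 10 to 20 s after thallium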
Target sequence (Q9H2X9 whole entry, looked up): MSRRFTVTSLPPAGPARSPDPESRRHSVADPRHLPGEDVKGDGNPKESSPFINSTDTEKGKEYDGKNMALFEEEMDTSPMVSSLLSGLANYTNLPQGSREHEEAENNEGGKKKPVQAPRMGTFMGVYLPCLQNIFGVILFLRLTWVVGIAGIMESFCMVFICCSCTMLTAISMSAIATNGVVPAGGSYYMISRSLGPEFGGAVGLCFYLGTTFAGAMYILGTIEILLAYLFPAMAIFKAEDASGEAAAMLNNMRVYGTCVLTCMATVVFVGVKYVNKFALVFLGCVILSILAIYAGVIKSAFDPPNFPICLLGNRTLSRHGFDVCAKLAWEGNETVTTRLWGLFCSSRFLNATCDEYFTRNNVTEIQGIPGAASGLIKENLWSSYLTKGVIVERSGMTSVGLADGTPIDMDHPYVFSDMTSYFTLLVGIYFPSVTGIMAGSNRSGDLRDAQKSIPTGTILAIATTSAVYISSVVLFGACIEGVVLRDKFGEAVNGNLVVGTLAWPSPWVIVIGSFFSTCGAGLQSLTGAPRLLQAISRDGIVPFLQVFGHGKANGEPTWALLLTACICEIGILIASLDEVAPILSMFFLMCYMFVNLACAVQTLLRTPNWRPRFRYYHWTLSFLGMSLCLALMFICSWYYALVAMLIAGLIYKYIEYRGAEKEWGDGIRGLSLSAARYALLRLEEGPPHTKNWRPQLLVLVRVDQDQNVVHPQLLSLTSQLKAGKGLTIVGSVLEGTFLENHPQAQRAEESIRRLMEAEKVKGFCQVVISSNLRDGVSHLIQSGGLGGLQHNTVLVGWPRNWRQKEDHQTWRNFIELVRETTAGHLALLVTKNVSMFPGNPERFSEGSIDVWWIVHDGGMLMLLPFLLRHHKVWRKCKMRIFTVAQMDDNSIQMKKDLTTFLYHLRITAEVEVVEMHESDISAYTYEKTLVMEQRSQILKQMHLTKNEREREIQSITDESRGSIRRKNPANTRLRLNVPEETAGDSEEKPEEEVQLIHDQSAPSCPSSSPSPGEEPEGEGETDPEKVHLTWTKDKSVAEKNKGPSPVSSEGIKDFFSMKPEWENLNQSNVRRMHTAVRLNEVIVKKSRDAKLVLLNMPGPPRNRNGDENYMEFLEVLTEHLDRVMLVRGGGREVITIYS
KCNK9 block = inhibitors of human KCNK9 two-pore domain potassium channel | Q9NPC2 | AID 488922 | B-score at 10 µM | HEK293 KCNK9, FluxOR thallium flux fluorescence; stronger effect = lower value | 310,000 compounds, 1.2% hits;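 active = ratio B-score over 3 SD below the library mean, with starting fluorescence within 5 SD of its mean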;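 note: negative B-score means less thallium flux so channel inhibition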
hERG rescue = hERG (human) protection from proarrhythmic block | CHO-hERG, FluxOR thallium flux, dofetilide IC70 present | activation (rescue from dofetilide block), less the hit threshold, % at 10 µM | 310,000 compounds, 0.51% hits | AID 1511;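 active = activation above the mean of controls blocked by dofetilide plus 5 SD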;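 note: thallium influx through hERG after potassium depolarization seen as dye fluorescence rise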
Starred values were filed as active, the others as inactive; i = inactive; / = no result given. An excerpt weighted towards active compounds, which were near 4.1% of everything screened.

SMILES | KCNK3 block | KCNQ1 inh | KCNQ1 act | Cl transport mod | KCNK9 block | hERG rescue
CCOc1ccc(-c2c[n+]3c(n2-c2ccccc2)CCCCC3)cc1 | i | 7* | i | -1.3 | i | -20
CCOC(=O)CCC(NC(=O)c1ccc(Nc2nc3ccccc3nc2C(=O)OCC)cc1)C(=O)OCC (stereo not given) | i | / | / | / | / | /
CCOc1cc(N2CCOCC2)c(OCC)cc1NC(=O)CN1C(=O)C2CC=CCC2C1=O (stereo not given) | i | i | i | 0.46 | i | 7.2*
O=C(Nc1cc(C(F)(F)F)ccc1Cl)C(NCc1ccccc1)c1ccccc1 (stereo not given) | i | 11* | i | 0.42 | -7.1* | -21
N#Cc1cn(Cc2ccco2)c(=O)[nH]c1=O | i | / | / | / | / | /
COc1ccc(COc2cc(-c3cccc(OC)c3)nc3ccc(NC(=O)c4cccnc4)cc23)cc1 | i | 6* | i | 0.51 | i | -33
Cc1cccc(N2CCN(S(=O)(=O)c3ccc4c(c3)CCCN4C(=O)C3CCC3)CC2C)c1 (stereo not given) | i | i | i | / | i | -9
CN1CCS/C1=C\C=C1/SC(=S)N(CC(=O)O)C1=O | i | 11* | i | i | i | -30
CCCC1CC(=O)NC1(C(=O)OCC)C(=O)OCC (stereo not given) | i | / | / | / | / | /
CCOC(=O)C1=C(CC)Nc2ccccc2N=C1NC(=O)c1cc(S(=O)(=O)N2CCOCC2)ccc1C | i | / | / | / | / | /
Cc1ccc(OCC(=O)N/N=C/c2cc([N+](=O)[O-])ccc2N2CCCCC2)cc1 | i | i | i | -0.39 | -7.4* | -6
CCc1ccc(OCC(O)CN2CCC(CN3C(=O)c4cccc5cccc(c45)C3=O)CC2)cc1 (stereo not given) | i | i | i | 0.91 | i | -10
N#C/C(=C\c1ccc(C#N)cc1)C(=O)N1CCCC1 | i | 6* | i | -0.085 | i | -13
CC(C)=CCc1c(O)c(CC=C(C)C)c2c(c1O)C(=O)CC(c1ccc(O)cc1)O2 (stereo not given) | i | 8* | i | -0.2 | i | -4
Cc1noc(C)c1S(=O)(=O)N(C)C[C@H]1Oc2ccc(NC(=O)NC(C)C)cc2C(=O)N([C@H](C)CO)C[C@@H]1C | i | / | / | / | / | /
COc1ccc(-c2csc(NC(=S)NC(=O)c3cc4ccccc4o3)n2)cc1Br | i | i | i | / | i | 0
COc1ccc(-c2[nH]ncc2/C=N\NC(=O)c2ccc(C(C)(C)C)cc2)cc1OC | i | 6* | i | -0.63 | i | -8
O=C(NCCO)c1nc(C(=O)c2ccccc2)c2ccccc2n1 | i | / | / | / | / | /
COc1ccccc1N1C(=O)C2C(C(=O)c3ccccc3)=NN(c3ccccc3)C2C1=O (stereo not given) | i | 6* | i | -1.7 | i | 0
Cc1ccccc1NC(=O)C(=O)N/N=C/c1cccc(Br)c1 | i | i | i | 0.68 | i | -8
Cc1ccc(S(=O)(=O)N(C)C[C@@H]2Oc3ccc(NS(C)(=O)=O)cc3CC(=O)N([C@H](C)CO)C[C@@H]2C)cc1 | i | / | / | / | / | /
COc1ccc(C(C(=O)NC(C)(C)C)N(C(=O)CCC(=O)Nc2cc(C)on2)c2ccc(C)c(C)c2)cc1 (stereo not given) | i | i | i | / | i | -10
Oc1c(Br)cc(Br)cc1C=Nc1ccc2c(c1)OCCO2 | i | i | 14* | -1.6 | i | -8
CON/C=N/C(=S)Nc1ncc(C(F)(F)F)cc1Cl | i | i | 51* | 75* | i | 15*
O=c1c(O)c(-c2cccs2)oc2ccccc12 | i | i | 55* | i | i | 33*
SMILES | KCNK3 block | KCNQ1 inh | KCNQ1 act | Cl transport mod | KCNK9 block | hERG rescue
COc1cc(C(=S)N2CCOCC2)cc(OC)c1OC(=O)c1ccc(F)cc1 | i | i | i | / | i | -3
CCOc1cc2c(cc1OCC)CN(C(=O)c1cccc(S(=O)(=O)N3CCCC3)c1)CC2 | -9.9* | / | / | / | / | /
COc1ccc2ccccc2c1-c1sc(Nc2ccccc2)n[n+]1-c1ccc(F)cc1 | i | 7* | i | / | -7.4* | -27
CC(=O)c1ccccc1OCCOc1ccccc1C(C)=O | i | i | i | / | i | -3
CC(C)c1ccc(CC(C)C2C3=C(CCCC3=O)OC3=C2C(=O)CCC3)cc1 (stereo not given) | i | 7* | i | -2.4 | i | -15
Clc1ccc(CSc2cc3c(nn2)-c2ccccc2CC3)cc1 | i | 6* | i | 0.07 | i | -15
N#CC(C(=O)NC1CC1)c1nc2ccccc2nc1N1CCN(C/C=C/c2ccccc2)CC1 (stereo not given) | i | 6* | i | 1.4 | i | -17
COC(=O)c1cc2sccc2n1Cc1nc(-c2ccc(OC)cc2)oc1C | i | i | i | 0.31 | i | -12
c1ccc(Cn2nnnc2C(c2ccccc2)N2CCN(c3nc4ccccc4s3)CC2)cc1 (stereo not given) | i | i | i | / | i | -9
CC(=C/c1ccccc1)/C=N/n1c(C)n[nH]c1=S | i | i | i | / | i | -2
O=C1c2ccccc2NC(c2ccccc2O)N1O (stereo not given) | i | i | 8* | / | i | -5
CSc1nsc2nc(=O)c(/C=C3\C=Nc4ccccc43)c(N)n12 | i | i | i | -3.1* | i | -9
COC(=O)C(C)n1nc(C)n(-c2ccc(C)cc2)c1=O (stereo not given) | i | i | i | / | i | -11
CC1(C)CC(c2nc(-c3ccc(Br)cc3)cs2)CCS1 (stereo not given) | i | i | i | -0.15 | i | -10
O=[N+]([O-])c1cc(S(=O)(=O)Nc2ccccc2)ccc1NCc1ccccc1 | i | i | i | -1.3 | -6.6* | -4
CNc1nc(SC)nc2ccccc12 | i | i | i | -0.83 | i | 6.6*
Fc1cccc2sc(Nc3nc4ccccc4s3)nc12 | i | i | i | 12* | i | 13*
N#Cc1ccccc1OCC(=O)NNC(=O)CCC1CCCC1 | i | / | / | / | / | /
O=C(CN1C(=O)c2ccccc2C1=O)N1CCCCC1 | i | i | i | 1.6 | i | -10
Cc1ccccc1OC(=O)n1c(=S)oc2cc(Cl)ccc21 | i | i | 10* | 2.6* | i | -1
Cc1ccc(S(=O)(=O)N[C@H](C(=O)Oc2ccc3c(C(F)(F)F)cc(=O)oc3c2)c2ccccc2)cc1 | i | 9* | i | / | i | -6
CCCCOC(=O)C(NC(=O)c1ccccc1)=C(C)C | i | i | i | 0.17 | i | -15
N#CC1=C(N)OC2=C(CCc3ccccc32)C1c1ccccc1Cl (stereo not given) | i | i | i | -1.1 | -7.6* | -3
Cn1nc(OC(=O)Nc2ccc(Cl)cc2)cc1C(F)(F)F | / | 8* | i | / | i | -14
O=C1NC(=O)/C(=C/c2cc3c(cc2Br)OCO3)S1 | i | i | i | / | i | 7.0*
